Shown are actives, neighbours in structure and some others; about 2.1% of the full set was active somewhere.
Runt-CBFb FRET = inhibitors of human RUNX1 Runt domain binding to CBFb; Q01196+Q13951; Cerulean-Runt/Venus-CBFb FRET ratio 530/480, 1 h; inhibition, % at 20 µM; 220,000 compounds, 0.46% hits; AID 1496;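 active = inhibition over about 50% at 20 µM in the single-dose screen, limit read from the data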;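 note: 0% = DMSO wells and 100% = excess unlabeled CBFb competitor control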
Target sequence (Q01196 whole entry, looked up, the tested form may be a part): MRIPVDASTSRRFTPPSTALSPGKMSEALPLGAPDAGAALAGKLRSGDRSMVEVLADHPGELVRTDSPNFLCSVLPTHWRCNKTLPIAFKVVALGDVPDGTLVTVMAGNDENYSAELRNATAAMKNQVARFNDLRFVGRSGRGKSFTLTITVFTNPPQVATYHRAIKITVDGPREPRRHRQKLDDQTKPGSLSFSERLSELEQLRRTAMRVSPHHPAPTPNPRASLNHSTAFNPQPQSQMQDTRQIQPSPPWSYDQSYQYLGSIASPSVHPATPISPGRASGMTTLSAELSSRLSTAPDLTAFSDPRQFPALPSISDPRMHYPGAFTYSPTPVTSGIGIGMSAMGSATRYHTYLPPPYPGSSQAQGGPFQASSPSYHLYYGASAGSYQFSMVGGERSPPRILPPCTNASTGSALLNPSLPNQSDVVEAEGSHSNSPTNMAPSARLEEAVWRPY
Target sequence (Q13951 whole entry, looked up, the tested form may be a part): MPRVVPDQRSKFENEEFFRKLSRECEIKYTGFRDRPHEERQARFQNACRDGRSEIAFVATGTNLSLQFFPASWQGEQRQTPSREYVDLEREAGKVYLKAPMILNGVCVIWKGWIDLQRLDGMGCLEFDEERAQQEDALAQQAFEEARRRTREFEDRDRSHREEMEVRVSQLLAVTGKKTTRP
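Assay system: Cerulean-tagged RUNX1 Runt domain (FRET donor) fusion protein / Amount: 100 nM each of Venus-CBFb and Cerulean-Runt domain / Medium: Tris buffer pH 7.5 with salts and BSA / Also added: Venus-CBFb 100 nM / Schedule: 1 h complex formation plus 1 h compound treatment, room temperature / Signal: FRET fluorescence / Read-out: loss of energy transfer signal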
Runt-SMMHC FRET = Runt domain-CBFb-SMMHC interaction inhibition | Q01196+Q13951 | Cerulean-Runt/Venus-CBFb-SMMHC FRET ratio 530/480, 1 h | inhibition, % at 20 µM | 220,000 compounds, 0.74% hits | AID 1434;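 active = mean inhibition across duplicate retests at 20 µM reaching about 50%, limit read from the data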;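 note: 0% = DMSO wells and 100% = wells with excess untagged CBFb-SMMHC; inhibitors lower the FRET ratio by blocking Runt binding to CBFb-SMMHC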
RanGTP-Impb inh = inhibitors of RanGTP-importin-beta interaction, primary screen, biochemical, FRET, CFP-Ran, YFP-importin-beta, homogeneous; cell-free CFP-Ran/YFP-importin-beta FRET ratio; inhibition, % (no concentration beside the values); 300,000 compounds, 1.1% hits; AID 2216;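 active = more than half of the replicate wells show a fall in the fluorescence ratio signal beyond about 16%, limit read from the data, passing the limit was not always enough; inconclusive = exactly half of the replicate wells pass the set limit; inactive = fewer than half of replicates pass the limit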;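 note: 0% = DMSO wells and 100% = Ran loaded with GDP instead of GTP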
MEX-5 binding = C. elegans MEX-5 TCR-2 RNA binding activity; 300,000 compounds, 0.38% hits; MEX-5/FITC-TCR2 RNA binding, fluorescence polarization; active compounds read low; Q9XUB2; activity score (negative = inhibition of binding), % at 10 µM;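 active = inhibition past about -25% in most replicates, and total fluorescence under double the plate's negative control median, limit read from the data; inconclusive = replicates evenly split on the limit, or fluorescence at least double controls; inactive = too little inhibition in most replicates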;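 note: 0% = DMSO and -100% = 5 µM competing unlabeled TCR2 RNA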
KLK7 zymogen act = activators of human kallikrein-7 zymogen; activation, % at 7 µM; purified proKLK7, EDANS-DABCYL substrate fluorescence; 100% is mature enzyme control, 0% vehicle; 370,000 compounds, 0.9% hits;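 active = activation above the mean of all tested compounds plus 3 SD, computed per campaign excluding outliers beyond control limits, cut at about 13% in these data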
RUNX1 CBFb TR = disrupts human RUNX1 Runt domain binding to CBFb. shares compounds with Runt-CBFb FRET. TR-FRET RUNX1 Runt domain-CBFb binding. inhibition, % at 20 µM. 480 compounds, 20% hits; in the data active = inhibition above about 40%
Active calls of the source: *; ? = inconclusive; . = not tested or not shown.

SMILES	Runt-CBFb FRET	Runt-SMMHC FRET	RanGTP-Impb inh	MEX-5 binding	KLK7 zymogen act	others
CN1c2ccsc2C(O)=C(C(=S)Nc2ccc(F)c(Cl)c2)S1(=O)=O	85*	.	124*	-5	-2	RUNX1 CBFb TR=-14
COC(=O)C(NS(=O)(=O)c1ccc(C)cc1)c1ccccc1 (configuration not stated)	1	-3	-3	2	0
O=C(NNc1c2ccccc2nc2ccccc12)c1ccc(O)cc1	52*	58*	36*	2	4	RUNX1 CBFb TR=-45
COc1ccc(NC(=O)N[C@H]2CC[C@@H](CC(=O)NC3CCC3)O[C@@H]2CO)cc1	.	.	.	.	0
COc1ccc(/C=N/NC(=O)c2cc(O)c(O)c(O)c2)cc1Cn1cc([N+](=O)[O-])cn1	54*	49	9	-13	1	RUNX1 CBFb TR=-5
COc1ccc(NC(=O)CN(C)S(=O)(=O)c2ccc3c(c2)CCC(=O)N3)c(OC)c1	1	-2	-2	0	0
O=[N+]([O-])c1cccc(C(=S)N2CCN(c3ccccc3)CC2)c1	53*	24	1	0	1	RUNX1 CBFb TR=21
CCOC(=O)Cc1csc(NC(=O)CSc2nccn2C)n1	.	.	4	-4	0
COc1ccccc1N1C(=O)C=C(Sc2nc(C)cc(C)n2)C1=O	60*	68*	-3	-3	0	RUNX1 CBFb TR=37
CCOC(=O)c1sc(Nc2nc3c(F)cccc3s2)cc1C	98*	148*	10	1	-3	RUNX1 CBFb TR=-4
Cc1[nH]c2ccccc2c1SCC(=O)O	70*	-9	-4	-1	0	RUNX1 CBFb TR=-28
COc1ccc(N/C=C2/Sc3ccccc3NC2=O)cc1	61*	54*	1	-10	0	RUNX1 CBFb TR=14
CN(C)c1ccc(C(=O)/C=C/c2ccc(Br)cc2)cc1	-30	-35	-5	3	0
COC(=O)c1ccc2c(c1)C(=O)/C(=C/c1ccc(O)cc1)O2	-226	-106	19*	5	1
COc1ccc(-c2noc(CCC(=O)N3CCC(C)CC3)n2)cc1	85*	-2	0	1	1	RUNX1 CBFb TR=-2
Cc1cccn2c(=O)c3cc(C(=O)NC4CCCCC4C)n(C)c3nc12 (configuration not stated)	.	.	2	-1	-4
COc1cc(C)c(NC(=O)C(=S)NCCc2ccccc2)cc1C	51*	34	-2	1	0	RUNX1 CBFb TR=15
CCc1c(C)c(C#N)c2nc3ccccc3n2c1Nc1c(C)n(C)n(-c2ccccc2)c1=O	56*	92*	40*	0	1	RUNX1 CBFb TR=24
C/C(=N/NC(=O)c1cc(O)c(O)c(O)c1)c1ccc([N+](=O)[O-])cc1	54*	50	9	-16	1	RUNX1 CBFb TR=67*
Nc1nc2ccccc2cc1C(=O)NCc1cccs1	.	.	.	.	11
CCCc1cc(=O)oc2c3c(c(Cl)cc12)OCN(CCCO)C3	.	.	62*	-2	.
Cc1ccccc1NC(=O)c1ccccn1	1	1	-2	0	0
Cc1ccc(CNC(=O)OC(C)(C)C)c(/C=C/S(=O)(=O)NC2CCCC2)c1	.	.	.	.	0
C[C@H](O)[C@@H]1CN2CCc3c([nH]c4c(-c5ccccc5)cccc34)[C@@H]2C[C@@H]1N(C)C(=O)Nc1ccccc1	.	.	.	.	-1
c1ccc(C2CC(c3cccs3)=NN2c2ccccc2)cc1 (configuration not stated)	51*	84*	12	2	-86	RUNX1 CBFb TR=39
SMILES	Runt-CBFb FRET	Runt-SMMHC FRET	RanGTP-Impb inh	MEX-5 binding	KLK7 zymogen act	others
Cc1cccc(NC(=O)c2cc3c(=O)n4ccccc4nc3s2)c1	.	.	-26	-1	1
N#C/C(=C\c1c(N2CCCCC2)nc2ccccn2c1=O)S(=O)(=O)c1ccccc1	-15	-21	3	0	0
COc1c(O)c(O)c2oc(-c3ccccc3)cc(=O)c2c1OC	58*	53*	-2	0	0	RUNX1 CBFb TR=65*
Clc1ccc(-c2nc3ccncc3[nH]2)cc1	59*	20	?	0	0	RUNX1 CBFb TR=-10
C=CCn1c(N)c(C(=O)NCC2CCCO2)sc1=S (configuration not stated)	1	0	4	-4	1
NC(=O)c1ncn([C@@H]2O[C@H](CNCc3cccn3-c3ccncc3)[C@@H](O)[C@H]2O)n1	.	.	.	.	0
COc1ccc(C(CCN2CCN(c3ccccc3)CC2)c2c(OC)cc(OC)c3c(-c4ccccc4)cc(=O)oc23)cc1 (configuration not stated)	55*	-3	4	2	-10	RUNX1 CBFb TR=-2
NC(=O)c1ncn([C@@H]2O[C@H](CNCc3cc(Cl)ccc3OCc3ccc(Cl)cc3)[C@@H](O)[C@H]2O)n1	.	.	.	.	0
CSc1ccc(/C=C(\C(=O)O)c2ccc(S(=O)(=O)N3CCCCC3)s2)cc1	9	26	45*	0	-4
Cc1c(O)ccc2c(-c3ccccc3)cc(=O)oc12	.	.	-5	-1	-7
CCOC(=O)N1CCN(c2nc(-c3ccccc3)c3ccccc3n2)CC1	.	.	18*	1	.
CCCCN1C(=O)C(O)=C(C(C)=O)C1c1ccccc1[N+](=O)[O-] (configuration not stated)	10	0	-1	0	-1
COc1ccc(CCNC(=O)C2CCN(S(=O)(=O)c3cccc4nsnc34)CC2)cc1OC	81*	-2	5	0	0	RUNX1 CBFb TR=-6
O=C(CSc1ccccc1)NC1CCCCN(Cc2cccc(Cl)c2)C1=O (configuration not stated)	.	.	.	.	0
CC(OC(=O)c1ccc2ccccc2c1)C(=O)N(C)Cc1ccccc1 (configuration not stated)	.	.	.	.	0
O=C1C=CC(n2cc(F)c(=O)[nH]c2=O)O1 (configuration not stated)	.	.	.	.	0
Cc1ccc(C(=S)N2CCN(Cc3ccccc3)CC2)cc1	52*	38	1	2	0	RUNX1 CBFb TR=42*
c1cc2c(cc1-c1csc(NNC3=NCCCCC3)n1)OCCO2	60*	71*	-2	-2	0	RUNX1 CBFb TR=35
O=C1NC(c2ccc3ccccc3c2)Nc2ccccc21 (configuration not stated)	.	.	.	.	12
COCCNC(=O)c1cc(-c2cccs2)on1	1	-2	1	1	1
Cc1coc2c(C)c3oc(=O)c(CCC(=O)NCCCN4CCCC4=O)c(C)c3cc12	.	.	4	0	5
COc1cccc(/C(O)=C/c2nc3ccc(C(=O)NCCc4ccc(Cl)cc4)cc3[nH]c2=O)c1	-11	10	32*	-49*	0
O=C(Nc1ccc(OC(F)(F)F)cc1)Nc1c(-c2ccccc2)nc2ncccn12	.	.	.	.	-4
CC(=O)Nc1ccc(C2=NN(c3ccccc3)C(c3ccccc3)C2)cc1 (configuration not stated)	.	.	-1	0	-33
CN1/C(=C\C(=O)c2cccnc2)Sc2ccccc21	66*	51*	10	-2	-1	RUNX1 CBFb TR=14

Assay outcomes (PubChem BioAssay)
